tolC growth inh = growth inhibitors of E. coli BW25113 tolC mutant; 65,000 compounds, 2.2% hits; growth inhibition, % at 10 µM (by protocol); OD615;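 active = growth inhibition at or above a cutoff equal to the mean over every tested compound plus 3 SD, cut at about 60% in these data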;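 also: growth measured after 20 h incubation at 37 °C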
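Test system: tolC-deleted E. coli BW25113 | Medium: LB with kanamycin 50 µg/mL | Compound dosing: Single concentration, 10 µM final per compound | Schedule: 37 °C, 20 h exposure | Measured by: OD at 615 nm | Evaluation: Percent growth inhibition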
H69AR growth 86K = growth inhibitors of human H69AR lung tumor cells; H69AR lung tumor viability, ATP luminescence, 72 h; active compounds read low; viability, % at 10 µM; 85,000 compounds, 6% hits; AID 598;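 active = viability at or below 40%; inactive = viability above 40%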;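 also: multidrug resistant small cell line overexpressing MRP-1 efflux transporter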
HUVEC prolif 384 = inhibitors of human endothelial cell proliferation | viability, % at 10 µM (by protocol) | 86,000 compounds, 1.1% hits | HUVEC proliferation, CellTiter-Glo luminescence, 72 h; active compounds read low;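 active = viability at or below 30%; inactive = viability above 30%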
Fibroblast inh = blocks proliferation of human lung fibroblasts. LL 47 human lung fibroblast viability, ATP luminescence; active compounds read low. AID 719. 85,000 compounds, 1.1% hits. viability, % at 10 µM;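 active = viability at or below 50% in the single dose screen; inactive = viability above 50%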;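 also: compound exposure lasted 72 h before the ATP readout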
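Test system: LL 47 human lung fibroblasts / Quantity: 1,150 cells in each well / Medium: IMEM growth medium with 15% fetal bovine serum / Incubation: 72 h compound exposure at 37 °C after overnight plating / Detection: CellTiter-Glo luminescence measuring cellular ATP / Read-out: % viability versus median cells-only luminescence / Benchmarks: cell-only wells, no compound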
Jurkat viability = cytotoxicity toward Jurkat cells | Jurkat E6.1 viability, ATP luminescence, 48 h | inhibition, % at 4 µM | 56,000 compounds, 1.2% hits;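 active = inhibition above the mean inhibition of all tested compounds plus 3 SD, cut at about 28% in these data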
Ecoli WT expand = blocks growth of wild type E. coli BW25113; OD600 absorbance; growth inhibition, % at 100 µM; 98,000 compounds, 0.15% hits;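 active = growth inhibition above about 50% at one test dose, limit read from the data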;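 also: growth measured after 20 h incubation at 37 °C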
Hits are given with their value; n = inactive; x = no result shown. Sampled rows, rich in hits. Any-hit rate of the full collection: about 6.4%.

SMILES	tolC growth inh	H69AR growth 86K	HUVEC prolif 384	Fibroblast inh	Jurkat viability	Ecoli WT expand
O=c1[nH]c(=O)n(CCc2ccccc2)c(O)c1C=NCc1ccc2c(c1)OCO2	x	35	n	n	x	n
Cc1cc(C=C2C(=O)N(C)C(=S)N(C)C2=O)c(C)n1C1CCCCC1	x	x	x	x	x	n
O=S(=O)(c1ccc(Cl)cc1)N1CN2CCN(C2)C1	n	n	n	n	n	n
NS(=O)(=O)c1ccc(N=Cc2c(O)n(C3CCCCC3)c(=O)n(C3CCCCC3)c2=O)cc1	n	0.9	1.8	39	n	n
CCOC(=O)C1CCCCC12C(C#N)=C(N)Oc1n[nH]c(C)c12 (centres undefined)	n	n	n	n	n	n
CCOC(=O)C1=C(C)OC(N)=C(C#N)C12C(=O)N(C)c1ccccc12 (centres undefined)	x	n	n	n	x	n
C#CCN1C(=O)C2(C(C#N)=C(N)OC(C)=C2C(=O)OCc2ccccc2)c2ccccc21 (centres undefined)	n	30	n	x	n	n
CC(O)(CS(=O)(=O)c1ccccc1)C(=O)Nc1cccc(C(F)(F)F)c1 (centres undefined)	x	x	x	x	x	n
CCCCCCCSc1cc(OC)c(CCN(C)C)cc1OC	x	x	x	x	x	67
ClCCNc1nc2ccc(Cl)cc2[nH]1	x	n	n	n	x	54
COC(=O)c1ccccc1-n1c(C)nc2ccccc2c1=O	n	n	n	n	n	n
O=C(c1ccc2c(c1)ncn2C1CCCCC1)N1CCC2(CC1)OCCO2	n	17	n	n	54	n

Bioassay records: PubChem, several laboratories
